From ChEMBL document CHEMBL2016577, “Preparation, antibacterial evaluation and preliminary structure-activity relationship (SAR) study of benzothiazol- and benzoxazol-2-amine derivatives” (Bioorg Med Chem Lett, 2012)
≈ marks a conversion by molar mass, not a printed value.

Legend:
Staphylococcus aureus [1] = assay: Antibacterial activity against Staphylococcus aureus ATCC 25923 after 16 hrs by broth microdilution method; format: functional; settings: ATCC 25923, 16 h
Enterococcus faecalis [2] = assay: Antibacterial activity against Enterococcus faecalis ATCC 29212 after 16 hrs by broth microdilution method; format: functional; settings: ATCC 29212, 16 h
Escherichia coli [3] = assay: Antibacterial activity against Escherichia coli ATCC 29425 after 16 hrs by broth microdilution method; format: functional; settings: ATCC 29425, 16 h
Staphylococcus aureus [4] = assay: Antibacterial activity against methicillin-susceptible Staphylococcus aureus after 16 hrs by broth microdilution method; format: functional
Summary of the method: (§1)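 Clinical isolates, including strains resistant to common antimicrobials, tested by the standard broth dilution method. The read-out is the minimum inhibitory concentration in μg/mL. Each value is representative of three independent determinations.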

Staphylococcus aureus [5] = assay: Antibacterial activity against methicillin-resistant Staphylococcus aureus after 16 hrs by broth microdilution method; format: functional; summary of the method: as §1
Streptococcus pneumoniae [6] = assay: Antibacterial activity against penicillin-susceptible Streptococcus pneumoniae after 16 hrs by broth microdilution method; format: functional
Streptococcus pneumoniae [7] = assay: Antibacterial activity against penicillin-resistant Streptococcus pneumoniae after 16 hrs by broth microdilution method; format: functional; summary of the method: as §1
Enterococcus faecalis [8] = assay: Antibacterial activity against vancomycin-susceptible Enterococcus faecalis after 16 hrs by broth microdilution method; format: functional
Enterococcus faecalis [9] = assay: Antibacterial activity against vancomycin-resistant Enterococcus faecalis after 16 hrs by broth microdilution method; format: functional; summary of the method: as §1
Enterococcus faecium [10] = assay: Antibacterial activity against vancomycin-susceptible Enterococcus faecium after 16 hrs by broth microdilution method; format: functional; summary of the method: as §1
Enterococcus faecium [11] = assay: Antibacterial activity against vancomycin-resistant Enterococcus faecium after 16 hrs by broth microdilution method; format: functional; summary of the method: as §1
Escherichia coli [12] = assay: Antibacterial activity against Escherichia coli clinical isolate after 16 hrs by 2-fold microdilution method; format: functional
HEK293 = assay: Cytotoxicity against human HEK293 cells after 48 hrs by MTT assay; format: cell-based; settings: HEK293, 48 h
Summary of the method: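 Standard MTT assay in Human Embryonic Kidney 293 cells, with 64 μg/mL as the top concentration tested. IC50 came from three independent experiments.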

[13] = Cytotoxicity against human HEK293 cells at 64 ug/ml after 48 hrs by MTT assay; format: cell-based; settings: read-out: INH
Summary of the method: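 HEK293 cells were exposed to compound at 64 μg/mL and assessed by standard MTT. Inhibitory rate was recorded across three independent experiments.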

Albumin = Albumin (Bos taurus, UniProt P02769); assay: Binding affinity to bovine serum albumin BY HPLC analysis; format: ADME; settings: cattle, isolated protein
Chain of Albumin (P02769 whole entry): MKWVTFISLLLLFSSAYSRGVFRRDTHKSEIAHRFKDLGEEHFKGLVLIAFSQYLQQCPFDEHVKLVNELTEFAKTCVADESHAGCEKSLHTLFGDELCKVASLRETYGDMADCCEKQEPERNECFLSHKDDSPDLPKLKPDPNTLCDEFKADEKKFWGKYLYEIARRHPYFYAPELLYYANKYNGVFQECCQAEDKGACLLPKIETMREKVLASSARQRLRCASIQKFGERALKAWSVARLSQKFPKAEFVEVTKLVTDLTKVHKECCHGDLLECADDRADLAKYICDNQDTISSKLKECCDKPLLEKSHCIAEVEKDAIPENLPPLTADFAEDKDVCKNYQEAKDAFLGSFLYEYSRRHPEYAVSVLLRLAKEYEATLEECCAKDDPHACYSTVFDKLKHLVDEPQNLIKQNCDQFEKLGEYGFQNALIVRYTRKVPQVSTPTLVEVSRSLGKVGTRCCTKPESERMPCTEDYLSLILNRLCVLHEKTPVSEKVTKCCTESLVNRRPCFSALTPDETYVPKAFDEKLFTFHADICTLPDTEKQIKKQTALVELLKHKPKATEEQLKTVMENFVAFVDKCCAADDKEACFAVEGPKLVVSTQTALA
Summary of the method: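 Compound was incubated with BSA standard solution and the bound fraction separated by centrifugal ultrafiltration. Free compound was quantified by HPLC. Binding degree = (Cb–Ca)/Cb, where Cb and Ca are the compound concentrations before and after interaction with BSA.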

| Structure (SMILES) | MIC (Staphylococcus aureus [1]) | MIC (Enterococcus faecalis [2]) | MIC (Escherichia coli [3]) | other results |
| --- | --- | --- | --- | --- |
| COc1ccc(CNCCNc2nc3ccccc3o2)cc1 | 64 µg/mL (≈ 215 µM) | 64 µg/mL (≈ 215 µM) | > 64 µg/mL |  |
| c1ccc(CNCCNc2nc3ccccc3s2)cc1 | > 64 µg/mL | > 64 µg/mL | > 64 µg/mL |  |
| COc1ccc2nc(NCCCNCc3ccc(Cl)c(Cl)c3)oc2c1 | 8 µg/mL (≈ 21 µM) | 16 µg/mL (≈ 42.1 µM) | 32 µg/mL (≈ 84.1 µM) |  |
| Brc1cccc(CNCCCNc2nc3ccccc3o2)c1 | 16 µg/mL (≈ 44.4 µM) | 8 µg/mL (≈ 22.2 µM) | 32 µg/mL (≈ 88.8 µM) |  |
| Clc1ccc2nc(NCCCNCc3ccc(Cl)c(Cl)c3)oc2c1 | 2 µg/mL (≈ 5.2 µM) | 4 µg/mL (≈ 10.4 µM) | 32 µg/mL (≈ 83.2 µM) |  |
| Brc1cccc(CNCCCNc2nc3ccccc3s2)c1 | 16 µg/mL (≈ 42.5 µM) | 8 µg/mL (≈ 21.3 µM) | 32 µg/mL (≈ 85 µM) |  |
| Oc1ccc(CNCCCNc2nc3ccccc3o2)cc1 | 32 µg/mL (≈ 108 µM) | 32 µg/mL (≈ 108 µM) | > 64 µg/mL |  |
| COc1ccc(CNCCNc2nc3ccccc3s2)cc1 | 32 µg/mL (≈ 102 µM) | 32 µg/mL (≈ 102 µM) | > 64 µg/mL |  |
| Clc1ccc(CNCCCNc2nc3ccccc3s2)cc1Cl | 4 µg/mL (≈ 10.9 µM) | 16 µg/mL (≈ 43.7 µM) | 32 µg/mL (≈ 87.4 µM) |  |
| Clc1ccc(CNCCCNc2nc3ccccc3o2)cc1Cl | 16 µg/mL (≈ 45.7 µM) | 2 µg/mL (≈ 5.71 µM) | 32 µg/mL (≈ 91.4 µM) |  |
| Clc1ccc2nc(NCCCNCc3ccc(Cl)c(Cl)c3)sc2c1 | 4 µg/mL (≈ 9.98 µM) | 2 µg/mL (≈ 4.99 µM) | 32 µg/mL (≈ 79.8 µM) |  |
| Clc1ccc(CNCCNc2nc3ccccc3s2)cc1Cl | 32 µg/mL (≈ 90.8 µM) | 64 µg/mL (≈ 182 µM) | > 64 µg/mL |  |
| Clc1ccc(CNCCCNc2nc3ccccc3o2)cc1 | 16 µg/mL (≈ 50.7 µM) | 16 µg/mL (≈ 50.7 µM) | > 64 µg/mL |  |
| CC1(C)S[C@@H]2[C@H](NC(=O)[C@H](N)c3ccccc3)C(=O)N2[C@H]1C(=O)O [AMPICILLIN] |  |  |  | MIC (Staphylococcus aureus [4]): 0.0625 µg/mL (≈ 0.179 µM); MIC (Staphylococcus aureus [5]): > 64 µg/mL; MIC (Streptococcus pneumoniae [6]): 0.125 µg/mL (≈ 0.358 µM); MIC (Streptococcus pneumoniae [7]): > 64 µg/mL; MIC (Enterococcus faecalis [8]): 0.125 µg/mL (≈ 0.358 µM); MIC (Enterococcus faecalis [9]): > 64 µg/mL; MIC (Enterococcus faecium [10]): 0.25 µg/mL (≈ 0.715 µM); MIC (Enterococcus faecium [11]): > 64 µg/mL; MIC (Escherichia coli [12]): 0.25 µg/mL (≈ 0.715 µM) |
| Clc1ccc(CNCCCNc2nc3ccccc3s2)c(Cl)c1 | 8 µg/mL (≈ 21.8 µM) | 8 µg/mL (≈ 21.8 µM) | > 64 µg/mL |  |
| c1ccc(CNCCCNc2nc3ccccc3o2)cc1 | > 64 µg/mL | > 64 µg/mL | > 64 µg/mL |  |
| Fc1cc2nc(NCCCNCc3ccc(Cl)c(Cl)c3)oc2cc1F | 1 µg/mL (≈ 2.59 µM) | 2 µg/mL (≈ 5.18 µM) | 32 µg/mL (≈ 82.9 µM) |  |
| Brc1cccc(CNCCNc2nc3ccccc3s2)c1 | 8 µg/mL (≈ 22.1 µM) | 64 µg/mL (≈ 177 µM) | 64 µg/mL (≈ 177 µM) |  |
| COc1ccc(CNCCCNc2nc3ccccc3o2)cc1 | 32 µg/mL (≈ 103 µM) | 32 µg/mL (≈ 103 µM) | > 64 µg/mL |  |
| COc1ccc2nc(NCCCNCc3ccc(Cl)c(Cl)c3)sc2c1 | 4 µg/mL (≈ 10.1 µM) | 4 µg/mL (≈ 10.1 µM) | > 64 µg/mL |  |
| Clc1ccc(CNCCNc2nc3ccccc3s2)cc1 | 8 µg/mL (≈ 25.2 µM) | 32 µg/mL (≈ 101 µM) | > 64 µg/mL |  |
| Fc1ccc2sc(NCCCNCc3ccc(Cl)c(Cl)c3)nc2c1 | 1 µg/mL (≈ 2.6 µM) | 2 µg/mL (≈ 5.2 µM) | 32 µg/mL (≈ 83.3 µM) |  |

| Structure (SMILES) | MIC (Staphylococcus aureus [1]) | MIC (Enterococcus faecalis [2]) | MIC (Escherichia coli [3]) | other results |
| --- | --- | --- | --- | --- |
| Oc1ccc(CNCCNc2nc3ccccc3s2)cc1 | 16 µg/mL (≈ 53.4 µM) | 32 µg/mL (≈ 107 µM) | > 64 µg/mL |  |
| Oc1ccc(CNCCNc2nc3ccccc3o2)cc1 | 32 µg/mL (≈ 113 µM) | 32 µg/mL (≈ 113 µM) | > 64 µg/mL |  |
| Brc1cccc(CNCCNc2nc3ccccc3o2)c1 | 8 µg/mL (≈ 23.1 µM) | 64 µg/mL (≈ 185 µM) | > 64 µg/mL |  |
| Clc1ccc(CNCCNc2nc3ccccc3s2)c(Cl)c1 | 2 µg/mL (≈ 5.68 µM) | 8 µg/mL (≈ 22.7 µM) | 32 µg/mL (≈ 90.8 µM) |  |
| Clc1ccc2oc(NCCCNCc3ccc(Cl)c(Cl)c3)nc2c1 | 2 µg/mL (≈ 5.2 µM) | 4 µg/mL (≈ 10.4 µM) | 32 µg/mL (≈ 83.2 µM) |  |
| CO/N=C(\C(=O)N[C@@H]1C(=O)N2C(C(=O)O)=C(COC(C)=O)CS[C@H]12)c1csc(N)n1 [CEFOTAXIME] |  |  |  | MIC (Staphylococcus aureus [4]): 1 µg/mL (≈ 2.2 µM); MIC (Staphylococcus aureus [5]): > 64 µg/mL; MIC (Streptococcus pneumoniae [6]): 1 µg/mL (≈ 2.2 µM); MIC (Streptococcus pneumoniae [7]): 64 µg/mL (≈ 141 µM); MIC (Enterococcus faecalis [8]): 1 µg/mL (≈ 2.2 µM); MIC (Enterococcus faecalis [9]): > 64 µg/mL; MIC (Enterococcus faecium [10]): 1 µg/mL (≈ 2.2 µM); MIC (Enterococcus faecium [11]): > 64 µg/mL; MIC (Escherichia coli [12]): 0.25 µg/mL (≈ 0.549 µM) |
| Oc1ccc(CNCCCNc2nc3ccccc3s2)cc1 | 16 µg/mL (≈ 51 µM) | 32 µg/mL (≈ 102 µM) | > 64 µg/mL |  |
| Fc1ccc2oc(NCCCNCc3ccc(Cl)c(Cl)c3)nc2c1 | 1 µg/mL (≈ 2.72 µM) | 4 µg/mL (≈ 10.9 µM) | 32 µg/mL (≈ 86.9 µM) |  |
| Clc1ccc2sc(NCCCNCc3ccc(Cl)c(Cl)c3)nc2c1 | 2 µg/mL (≈ 4.99 µM) | 2 µg/mL (≈ 4.99 µM) | 32 µg/mL (≈ 79.8 µM) |  |
| Cl.O=c1cc(NCCCNCc2ccc(Cl)c(Cl)c2)[nH]c2ccccc12 | 4 µg/mL | 0.5 µg/mL | > 64 µg/mL | MIC (Staphylococcus aureus [4]): 2 µg/mL; MIC (Staphylococcus aureus [5]): 2 µg/mL; MIC (Streptococcus pneumoniae [6]): 4 µg/mL; MIC (Streptococcus pneumoniae [7]): 8 µg/mL; MIC (Enterococcus faecalis [8]): 1 µg/mL; MIC (Enterococcus faecalis [9]): 2 µg/mL; MIC (Enterococcus faecium [10]): 1 µg/mL; MIC (Enterococcus faecium [11]): 1 µg/mL; MIC (Escherichia coli [12]): > 64 µg/mL; IC50 (HEK293): > 64 µg/mL; cytotoxicity at 48 h, 64 ug/ml [13]: 15% |
| Fc1cc2nc(NCCCNCc3ccc(Cl)c(Cl)c3)sc2cc1F | 0.5 µg/mL (≈ 1.24 µM) | 1 µg/mL (≈ 2.49 µM) | 32 µg/mL (≈ 79.5 µM) | MIC (Staphylococcus aureus [4]): 0.5 µg/mL (≈ 1.24 µM); MIC (Staphylococcus aureus [5]): 1 µg/mL (≈ 2.49 µM); MIC (Streptococcus pneumoniae [6]): 4 µg/mL (≈ 9.94 µM); MIC (Streptococcus pneumoniae [7]): 4 µg/mL (≈ 9.94 µM); MIC (Enterococcus faecalis [8]): 1 µg/mL (≈ 2.49 µM); MIC (Enterococcus faecalis [9]): 1 µg/mL (≈ 2.49 µM); MIC (Enterococcus faecium [10]): 2 µg/mL (≈ 4.97 µM); MIC (Enterococcus faecium [11]): 2 µg/mL (≈ 4.97 µM); MIC (Escherichia coli [12]): > 64 µg/mL; IC50 (HEK293): > 64 µg/mL; Activity (Albumin): 1.4%; cytotoxicity at 48 h, 64 ug/ml [13]: 15% |
| Clc1ccc(CNCCCNc2nc3ccccc3s2)cc1 | 16 µg/mL (≈ 48.2 µM) | 8 µg/mL (≈ 24.1 µM) | > 64 µg/mL |  |
| c1ccc(CNCCCNc2nc3ccccc3s2)cc1 | > 64 µg/mL | > 64 µg/mL | > 64 µg/mL |  |
| Clc1ccc(CNCCNc2nc3ccccc3o2)c(Cl)c1 | 8 µg/mL (≈ 23.8 µM) | 8 µg/mL (≈ 23.8 µM) | > 64 µg/mL |  |
| COc1ccc(CNCCCNc2nc3ccccc3s2)cc1 | 64 µg/mL (≈ 195 µM) | 64 µg/mL (≈ 195 µM) | > 64 µg/mL |  |
| Fc1ccc2nc(NCCCNCc3ccc(Cl)c(Cl)c3)sc2c1 | 1 µg/mL (≈ 2.6 µM) | 2 µg/mL (≈ 5.2 µM) | 32 µg/mL (≈ 83.3 µM) |  |
| Clc1ccc(CNCCNc2nc3ccccc3o2)cc1 | 8 µg/mL (≈ 26.5 µM) | 32 µg/mL (≈ 106 µM) | > 64 µg/mL |  |
| c1ccc(CNCCNc2nc3ccccc3o2)cc1 | > 64 µg/mL | > 64 µg/mL | > 64 µg/mL |  |
| Fc1ccc2nc(NCCCNCc3ccc(Cl)c(Cl)c3)oc2c1 | 1 µg/mL (≈ 2.72 µM) | 4 µg/mL (≈ 10.9 µM) | 32 µg/mL (≈ 86.9 µM) |  |
| Clc1ccc(CNCCCNc2nc3ccccc3o2)c(Cl)c1 | 8 µg/mL (≈ 22.8 µM) | 4 µg/mL (≈ 11.4 µM) | > 64 µg/mL |  |
| Clc1ccc(CNCCNc2nc3ccccc3o2)cc1Cl | 16 µg/mL (≈ 47.6 µM) | 8 µg/mL (≈ 23.8 µM) | > 64 µg/mL |  |
